The record followed here is ChEMBL document CHEMBL1833964, “Synthesis, structure-activity relationship and in vitro biological evaluation of N-arylethyl isoquinoline derivatives as Coxsackievirus B3 inhibitors” (Bioorg Med Chem Lett, 2011).

A short description of series [1]: Cytotoxicity against african green monkey Vero cells infected with Coxsackievirus B3 assessed as growth inhibition after 48 hrs by Reed-Muench analysis. In kind it is cell-based. The settings on record: chlorocebus sabaeus, read-out: TC50. Put shortly:
(§1)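 Vero cells plated at 2.5 × 10^4 per well and grown 24 h to a monolayer, then exposed to a range of test compound concentrations for 48 h at 37 °C. Cell damage was monitored as CPE, and TC50 came from Reed and Muench analysis. Each experiment was run three times.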

The next series has as its system Coxsackievirus B3. The series can be described thus: Antiviral activity against Coxsackievirus B3 infected in african green monkey vero cells assessed as inhibition of viral replication by Reed-Muench analysis. In kind it is functional, organism-based. The conditions noted are these: Enterovirus B. Put shortly: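 Vero monolayers infected with 100 TCID50 CVB3, then kept in maintenance medium (MEM plus 2% FBS) with or without test compound at various concentrations. Viral CPE was scored once the virus control reached 4+. The 50% inhibitory concentration came from Reed and Muench analysis. Three independent experiments.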

Series [2] in a line: Selectivity index, ratio of TC50 for african green monkey vero cells to IC50 for Coxsackievirus B3. It counts as toxicity, cell-based. The conditions noted are these: read-out: Selectivity Index. Put shortly:
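Selectivity index is TC50 divided by IC50. TC50 is from 48 h CPE monitoring of compound-treated uninfected Vero monolayers. IC50 is from CPE scoring at 4+ virus control in Vero cells infected with 100 TCID50 CVB3 and kept in MEM with 2% FBS. Both values came from Reed and Muench analysis, in triplicate experiments.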

Series [3] can be described thus: Cytotoxicity against african green monkey Vero cells infected with Enterovirus 71 assessed as growth inhibition after 48 hrs by Reed-Muench analysis. It counts as cell-based. The settings on record: chlorocebus sabaeus, read-out: TC50. Put shortly: as §1
For the next series, the system named is Enterovirus A71. Nature of the series: Antiviral activity against Enterovirus 71 infected in african green monkey vero cells assessed as inhibition of viral replication by Reed-Muench analysis. In kind it is functional, organism-based. The conditions noted are these: Enterovirus A.
The nature of series [4]: Selectivity index, ratio of TC50 for african green monkey vero cells to IC50 for Enterovirus 71. It counts as toxicity, cell-based. The conditions noted are these: read-out: Selectivity Index.

By IC50 is commonly meant the concentration that inhibits the measured activity by half.

Consider `Oc1ccc2cc[n+](CCc3ccccc3)cc2c1`, for which the results for the CC50 at 48 h in series [1] and in series [3] were 389 µM and 534 µM, respectively. Also, the IC50 in the series on Coxsackievirus B3 stood at 25 µM; with Enterovirus A71, 152 µM. Moreover, the selectivity ratio in series [2] came to 15.6; in series [4] it was 3.5.
Consider `COc1ccc2cc[n+](CCc3ccccc3)cc2c1O`, for which the CC50 at 48 h in series [1] came out at 352 µM. For the same compound, the IC50 with Coxsackievirus B3 turned out to be 91.1 µM. For the same compound, the selectivity ratio in series [2] turned out to be 3.9.
Turning to `COc1ccc2cc[n+](CCc3ccccc3C)cc2c1O`, the CC50 at 48 h in series [1] turned out to be 584 µM. Further, in the series with Coxsackievirus B3, the half-maximal inhibitory concentration (IC50) is greater than 337 µM.
The corresponding values for `COc1ccc(CC[n+]2ccc3ccc(OC)c(O)c3c2)cc1` are 464 µM and greater than 107 µM.
In the case of `COc1ccc2cc[n+](CCc3ccccc3)cc2c1OC`, in series [1], the CC50 at 48 h amounted to 584 µM. The IC50 with Coxsackievirus B3 came out at 209 µM. Also, the selectivity ratio in series [2] is 2.8.
For `COc1cc2cc[n+](CCc3ccccc3)cc2cc1OC`, in series [1], the CC50 at 48 h stood at 1010 µM. Also, in the series with Coxsackievirus B3, the IC50 is greater than 337 µM.
As for `COc1ccc2cc[n+](CCc3ccc(F)cc3)cc2c1OC`, the CC50 at 48 h in series [1] was determined as 1380 µM. Besides, the IC50 in the series on Coxsackievirus B3 was greater than 320 µM.
In the case of `COc1ccc(CC[n+]2ccc3ccc(OC)c(OC)c3c2)cc1`, the CC50 at 48 h in series [1] turned out to be 49.5 µM. For the same compound, in the series on Coxsackievirus B3, the IC50 was greater than 11.4 µM.
For `c1ccc(CC[n+]2ccc3ccc4c(c3c2)OCO4)cc1`, the CC50 at 48 h in series [1] is 815 µM; in series [3] it was 820 µM. In addition, the IC50 in the series on Coxsackievirus B3 stood at 30.4 µM; in the series on Enterovirus A71, 91.1 µM. In addition, the figures for the selectivity ratio in series [2] and in series [4] were 26.8 and 9, respectively.
Consider `Fc1ccc(CC[n+]2ccc3ccc4c(c3c2)OCO4)cc1`, for which the CC50 at 48 h is 581 µM in series [1] and 420 µM in series [3]. Further, the IC50 is greater than 335 µM with Coxsackievirus B3 and 45.8 µM with Enterovirus A71. The selectivity ratio in series [4] was determined as 9.2.
On the same counts, the results for `COc1cc2cc[n+](CCc3ccc(F)cc3)cc2cc1OC` are 665 µM, 864 µM, greater than 320 µM, 107 µM and 8.1.
On to `COc1cc2cc[n+](CCc3ccccc3F)cc2cc1OC`, for which the CC50 at 48 h in series [1] worked out at 206 µM. In the series with Coxsackievirus B3, the IC50 was greater than 53.3 µM.
Turning to `COc1cc2cc[n+](CCc3cccc(Cl)c3)cc2cc1OC`, the CC50 at 48 h in series [1] came to 131 µM. For the same compound, the IC50 in the series with Coxsackievirus B3 was greater than 33.9 µM.
On the same counts, the results for `COc1cc2cc[n+](CCc3ccccc3C)cc2cc1OC` are 970 µM and greater than 323 µM.
With `COc1cc2c[n+](CCc3ccccc3C)ccc2cc1O`, the CC50 at 48 h in series [1] was 234 µM. Further, in the series with Coxsackievirus B3, the IC50 stood at 112 µM. In addition, in series [2], the selectivity ratio is 2.1.
On to `COc1cc2c[n+](CCc3ccccc3F)ccc2cc1O`, for which the CC50 at 48 h in series [1] stood at 333 µM. The IC50 in the series with Coxsackievirus B3 is greater than 111 µM.
On the same counts, the results for `Oc1ccc2cc[n+](CCc3cccc(Cl)c3)cc2c1` are 200 µM and greater than 38.6 µM.
On the same counts, the results for `Oc1ccc2cc[n+](CCc3ccc(F)cc3)cc2c1` are 1100 µM and greater than 336 µM.
Consider `Cc1ccccc1CC[n+]1ccc2ccc(O)cc2c1`, for which the CC50 at 48 h in series [1] stood at 772 µM. The IC50 in the series with Coxsackievirus B3 came out at 371 µM. Further, in series [2], the selectivity ratio stood at 2.1.
Consider `COc1ccccc1CC[n+]1ccc2ccc(O)cc2c1`, for which the CC50 at 48 h in series [1] was determined as 1060 µM. The IC50 in the series with Coxsackievirus B3 was greater than 352 µM.
The corresponding values for `COc1cc2c[n+](CCc3ccccc3)ccc2c(OC)c1OC` are 2780 µM and greater than 927 µM.
The corresponding values for `COc1ccc(CC[n+]2ccc3c(OC)c(OC)c(OC)cc3c2)cc1` are 46 µM and greater than 10.6 µM.
Take `NC(=O)c1ncn([C@@H]2O[C@H](CO)[C@@H](O)[C@H]2O)n1` [RIBAVIRIN]: the IC50 in the series with Coxsackievirus B3 is 910 µM; in the series with Enterovirus A71, 2120 µM.
